Assay results taken from ChEMBL document CHEMBL1142321, “Selection of a respiratory syncytial virus fusion inhibitor clinical candidate. 2. Discovery of a morpholinopropylaminobenzimidazole derivative (TMC353121)” (J Med Chem, 2008).
In brackets after ≈: the same amount, converted by molar mass.

How the values were obtained:
[1] = test system: Respiratory syncytial virus; experiment: Inhibition of RSV by MTT assay; assay type: functional, organism-based; conditions: human respiratory syncytial virus
Method in brief: (§1)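 HeLaM epithelial-like cells infected with RSV with or without a range of compound concentrations; viability read by MTT after 1 week incubation. OD measured spectrophotometrically and pEC50 derived. Virus, cell and cytotoxicity controls on every plate, reference compounds in every test; runs failing control criteria rejected.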

[2] = Cytotoxicity against human HeLaM cells by MTT assay; assay type: functional, M-HeLa
[3] = Half life in Sprague-Dawley rat lung; assay type: ADME, organism-based
[4] = test system: Respiratory syncytial virus; experiment: Antiviral activity against RSV R2LO replication in HeLa cells; assay type: functional, organism-based; conditions: for EC50: human respiratory syncytial virus, HeLa; method in brief: as §1
[5] = test system: Respiratory syncytial virus; experiment: Antiviral activity against RSV R6LO replication in HeLa cells; assay type: functional, organism-based; conditions: for EC50: human respiratory syncytial virus, HeLa; method in brief: as §1
[6] = test system: Respiratory syncytial virus; experiment: Antiviral activity in RSV infected cotton rat model assessed as log reduction of viral titer at 0.25 mg/mL by aerosol administration 1 hr prior to viral challenge; assay type: functional
Method in brief: (§2)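 Single aerosol from an ultrasonic nebulizer for 1 h, given 1 h before RSV challenge; dose stated as drug concentration in the nebulizer reservoir. BALF collected by lung flushing with physiological water 4 days after challenge. Virus titre measured by plaque titration; log reduction calculated against untreated control animals.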

[7] = test system: Respiratory syncytial virus; experiment: Antiviral activity in RSV infected cotton rat model assessed as log reduction of viral titer at 1.25 mg/mL by aerosol administration 1 hr prior to viral challenge; assay type: functional; method in brief: as §2
[8] = test system: Respiratory syncytial virus; experiment: Antiviral activity in RSV infected cotton rat model assessed as log reduction of viral titer at 5 mg/mL by aerosol administration 1 hr prior to viral challenge; assay type: functional; method in brief: as §2
[9] = test system: Respiratory syncytial virus; experiment: Antiviral activity in RSV infected cotton rat model assessed as log reduction of viral titer at 20 mg/mL by aerosol administration 1 hr prior to viral challenge; assay type: functional; method in brief: as §2
[10] = test system: Respiratory syncytial virus; experiment: Antiviral activity in RSV infected cotton rat model assessed as log reduction of viral titer at 10 mg/kg, iv after 24 hrs of viral challenge; assay type: functional
Method in brief: (§3)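 Cotton rats received a single iv dose at set times before (minus) or after (plus) RSV challenge. Day 4 after challenge, lungs flushed with physiological water and BALF virus titre measured by plaque titration. Log reduction calculated against untreated controls.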

[11] = test system: Respiratory syncytial virus; experiment: Antiviral activity in RSV infected cotton rat model assessed as log reduction of viral titer at 10 mg/kg, po 2 hrs prior to viral challenge; assay type: functional
Method in brief: (§4)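 Cotton rats dosed once orally by gavage 2 h before RSV challenge. BALF obtained by lung lavage with physiological water 4 days after challenge, virus titred by plaque assay. Log reduction expressed versus untreated control animals.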

[12] = test system: Respiratory syncytial virus; experiment: Antiviral activity in RSV infected cotton rat model assessed as log reduction of viral titer at 40 mg/kg, po 2 hrs prior to viral challenge; assay type: functional; method in brief: as §4
[13] = AUC (0 to infinity) in Sprague-Dawley rat plasma at 2 mg/kg, iv; assay type: ADME, organism-based; set-up: time infinity, dose 2 mg/kg, route intravenous
[14] = Plasma clearance in Sprague-Dawley rat at 2 mg/kg, iv; assay type: ADME, organism-based; set-up: dose 2 mg/kg, route intravenous
[15] = Volume of distribution in Sprague-Dawley rat plasma at 2 mg/kg, iv; assay type: ADME, organism-based; set-up: dose 2 mg/kg, route intravenous
[16] = Half life in Sprague-Dawley rat plasma at 2 mg/kg, iv; assay type: ADME, organism-based; set-up: dose 2 mg/kg, route intravenous
[17] = Cmax in Sprague-Dawley rat plasma at 10 mg/kg, po; assay type: ADME, organism-based; set-up: dose 10 mg/kg, route oral
[18] = AUC (0 to infinity) in Sprague-Dawley rat plasma at 10 mg/kg, po; assay type: ADME, organism-based; set-up: time infinity, dose 10 mg/kg, route oral
[19] = Absolute bioavailability in Sprague-Dawley rat plasma at 10 mg/kg, po; assay type: ADME, organism-based
[20] = test system: Respiratory syncytial virus; experiment: Antiviral activity against RSV LO replication in HeLa cells; assay type: functional, organism-based; method in brief: as §1
[21] = test system: Respiratory syncytial virus; experiment: Antiviral activity against RSV Cl11 replication in HeLa cells; assay type: functional, organism-based; conditions: for EC50: human respiratory syncytial virus, HeLa; method in brief: as §1
[22] = test system: Respiratory syncytial virus; experiment: Antiviral activity against RSV CI57 replication in HeLa cells; assay type: functional, organism-based; conditions: for EC50: human respiratory syncytial virus, HeLa; method in brief: as §1
[23] = test system: Respiratory syncytial virus; experiment: Antiviral activity against RSV CI41 replication in HeLa cells; assay type: functional, organism-based; conditions: for EC50: human respiratory syncytial virus, HeLa; method in brief: as §1
[24] = test system: Respiratory syncytial virus; experiment: Antiviral activity against RSV CI42 replication in HeLa cells; assay type: functional, organism-based; conditions: for EC50: human respiratory syncytial virus, HeLa; method in brief: as §1
[25] = test system: Respiratory syncytial virus; experiment: Antiviral activity against RSV R1LO replication in HeLa cells; assay type: functional, organism-based; conditions: for EC50: human respiratory syncytial virus, HeLa; method in brief: as §1
[26] = test system: Respiratory syncytial virus; experiment: Antiviral activity in RSV infected cotton rat model assessed as log reduction of viral titer at 2 mg/kg, iv 5 mins prior to viral challenge; assay type: functional; method in brief: as §3
[27] = test system: Respiratory syncytial virus; experiment: Antiviral activity in RSV infected cotton rat model assessed as log reduction of viral titer at 10 mg/kg, iv 96 hrs prior to viral challenge; assay type: functional; method in brief: as §3
[28] = test system: Respiratory syncytial virus; experiment: Antiviral activity in RSV infected cotton rat model assessed as log reduction of viral titer at 10 mg/kg, iv 72 hrs prior to viral challenge; assay type: functional; method in brief: as §3
[29] = test system: Respiratory syncytial virus; experiment: Antiviral activity in RSV infected cotton rat model assessed as log reduction of viral titer at 10 mg/kg, iv 48 hrs prior to viral challenge; assay type: functional; method in brief: as §3
[30] = test system: Respiratory syncytial virus; experiment: Antiviral activity in RSV infected cotton rat model assessed as log reduction of viral titer at 10 mg/kg, iv 24 hrs prior to viral challenge; assay type: functional; method in brief: as §3
[31] = test system: Respiratory syncytial virus; experiment: Antiviral activity in RSV infected cotton rat model assessed as log reduction of viral titer at 10 mg/kg, iv 4 hrs prior to viral challenge; assay type: functional; method in brief: as §3
[32] = test system: Respiratory syncytial virus; experiment: Antiviral activity in RSV infected cotton rat model assessed as log reduction of viral titer at 10 mg/kg, iv 1 hrs prior to viral challenge; assay type: functional; method in brief: as §3
[33] = test system: Respiratory syncytial virus; experiment: Antiviral activity in RSV infected cotton rat model assessed as log reduction of viral titer at 10 mg/kg, iv 5 mins prior to viral challenge; assay type: functional; method in brief: as §3
[34] = test system: Respiratory syncytial virus; experiment: Antiviral activity in RSV infected cotton rat model assessed as log reduction of viral titer at 10 mg/kg, iv after 3 hrs of viral challenge; assay type: functional; method in brief: as §3

## Cc1ccc(O)c(Cn2c(NC3CCN(C)CC3)nc3ccc(CNc4ccccc4)cc32)n1
[1]
  EC50: 15.8 nM
[2]
  pCC50: 4.5

## Cc1ccc(O)c(Cn2c(NCCCN3CCOCC3)nc3ccc(CN(CCO)c4ccccc4)cc32)n1
[1]
  EC50: 3.16 nM
[2]
  pCC50: 4.3

## Cc1cccc(/C=C/c2ccc3nc(NC4CCN(C)CC4)n(Cc4nc(C)ccc4O)c3c2)c1
[1]
  EC50: 501 nM
[2]
  pCC50: 5.6

## Cc1cccc(C(=O)Nc2ccc3nc(NC4CCN(C)CC4)n(Cc4nc(C)ccc4O)c3c2)c1
[1]
  EC50: 63.1 nM
[2]
  pCC50: 4.3

## Cc1ccc(O)c(Cn2c(NC3CCN(C)CC3)nc3ccc(CN(C)c4ccccc4)cc32)n1
[1]
  EC50: 39.8 nM
[2]
  pCC50: 5.2

## Cc1cc(C)cc(NCc2ccc3nc(NCCc4ccccc4)n(Cc4nc(C)ccc4O)c3c2)c1
[1]
  EC50: > 100000 nM
[2]
  pCC50: 4.4

## Cc1cccc(CNc2ccc3nc(NC4CCN(C)CC4)n(Cc4nc(C)ccc4O)c3c2)c1
[1]
  EC50: 15.8 nM
[2]
  pCC50: 4.8

## Cc1cccc(NCc2ccc3nc(NC4CCN(CCO)CC4)n(Cc4nc(C)ccc4O)c3c2)c1
[1]
  EC50: 1.58 nM
[2]
  pCC50: 4.4
[3]
  half-life: 67.7 h

## Cc1cc(C)cc(NCc2ccc3nc(NCC(O)CO)n(Cc4nc(C)ccc4O)c3c2)c1 (centres undefined)
[1]
  EC50: 31.6 nM
[2]
  pCC50: 4.3

## Cc1cc(C)cc(NCc2ccc3nc(NCCCN4CCN(C)CC4)n(Cc4nc(C)ccc4O)c3c2)c1
[1]
  EC50: 3.98 nM
[2]
  pCC50: 5

## Cc1cc(C)cc(N(CCO)Cc2ccc3nc(NCCCN4CCOCC4)n(Cc4nc(C)ccc4O)c3c2)c1
[1]
  EC50: 0.501 nM
[2]
  pCC50: 4.4
[3]
  half-life: 19.6 h

## Cc1cc(C)cc(NCc2ccc3nc(NC4CCN(C)CC4)n(Cc4nc(C)ccc4O)c3c2)c1
[1]
  EC50: 2.51 nM
[2]
  pCC50: 4.3

## Cc1cccc(NCc2ccc3nc(NC4CCN(C)CC4)n(Cc4nc(C)ccc4O)c3c2)c1
[1]
  EC50: 5.01 nM
[2]
  pCC50: 4.7

## Cc1ccc(O)c(Cn2c(NC3CCN(CCN)CC3)nc3c(C)cccc32)n1 [JNJ 2408068]
[1]
  EC50: 0.251 nM
[2]
  pCC50: <4

## Cc1ccc(CCCO)c(NCc2ccc3nc(NCCCN4CCOCC4)n(Cc4nc(C)ccc4O)c3c2)c1
[4]
  pEC90: <4
[4]; read-out: EC50
  EC50: 280 ng/mL
[4]; read-out: Log EC50 (converted)
  EC50: 501 nM
[5]
  pEC90: <6.7
[5]; read-out: EC50
  EC50: 0.04 ng/mL
[5]; read-out: Log EC50 (converted)
  EC50: 0.0794 nM
[6]
  Activity: 0.6
[7]
  Activity: 1
[8]
  Activity: 1.5
[9]
  Activity: 1.6
[10]
  Activity: 0.2
[11]
  Activity: 0.4
[12]
  Activity: 0.8
[13]
  AUC(0-inf): 354 ng·h/mL
[14]
  clearance: 90 mL/min/kg
[15]
  Vd: 79.3 L/kg
[16]
  half-life: 10.3 h
[17]
  Cmax: 47.3 ng/mL
[18]
  AUC(0-inf): 246 ng·h/mL
[19]
  bioavailability: 14%
[2]
  pCC50: 5.1
[2]; Homo sapiens, M-HeLa
  CC50: 4440 ng/mL (≈ 7.94 µM)
[3]
  half-life: 25.1 h
[20]
  pEC90: 9.6
[20]; human respiratory syncytial virus, HeLa
  EC50: 0.07 ng/mL (≈ 0.000125 µM)
[21]
  pEC90: 10
[21]; read-out: EC50
  EC50: 0.03 ng/mL
[21]; read-out: Log EC50 (converted)
  EC50: 0.0501 nM
[22]
  pEC90: 9.8
[22]; read-out: EC50
  EC50: 0.04 ng/mL
[22]; read-out: Log EC50 (converted)
  EC50: 0.0794 nM
[23]
  pEC90: 10.1
[23]; read-out: EC50
  EC50: 0.02 ng/mL
[23]; read-out: Log EC50 (converted)
  EC50: 0.0316 nM
[24]
  pEC90: 10.1
[24]; read-out: EC50
  EC50: 0.02 ng/mL
[24]; read-out: Log EC50 (converted)
  EC50: 0.0316 nM
[25]
  pEC90: 7.5
[25]; read-out: EC50
  EC50: 7.03 ng/mL
[25]; read-out: Log EC50 (converted)
  EC50: 12.6 nM
[26]
  Activity: 0.4
[27]
  Activity: 0.2
[28]
  Activity: 0.4
[29]
  Activity: 0.3
[30]
  Activity: 0.5
[31]
  Activity: 0.9
[32]
  Activity: 0.9
[33]
  Activity: 1.2
[34]
  Activity: 0.5
